Source: ChEMBL document CHEMBL1671701, “Discovery of potent small-molecule inhibitors of multidrug-resistant Plasmodium falciparum using a novel miniaturized high-throughput luciferase-based assay” (Antimicrob Agents Chemother, 2010)
pIC50: −log10 of the molar value. Counter-ions that a name gives are not always drawn.

System: Plasmodium falciparum
Assay: Antiplasmodial activity against Plasmodium falciparum 3D7 infected in RBCs by firefly luciferase reporter gene assay
Format: functional, organism-based
Settings: not given
Procedure, shortened: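 Sorbitol-synchronised 3D7 expressing firefly luciferase from the HRPII promoter, at 1% late-ring parasitemia and 3% hematocrit in RPMI/albumax II medium. Sixteen 2-fold dilutions from 17 μM to 0.5 nM, 48 h at 37°C under 5% O2/5% CO2/N2. Bright-Glo luminescence is normalised to untreated infected and uninfected-RBC wells. IC50 by four-parameter logistic fit.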

SMILES | pIC50
CCNC(=O)N1CCN(CCCC(c2ccc(F)cc2)c2ccc(F)cc2)CC1 [AMPEROZIDE DIHYDROCHLORIDE] | 6.35
CCNC(=O)N1CCN(CCCC(c2ccc(F)cc2)c2ccc(F)cc2)CC1 [AMPEROZIDE HYDROCHLORIDE] | 7.46

Same assay, conditions: Plasmodium falciparum, 3D7

SMILES | pIC50
O[Si](CCCN1CCCCC1)(c1ccc(F)cc1)C1CCCCC1 (stereo unspecified) | 8.40
CCCN(CCC)[C@H]1CCc2c(F)ccc(O)c2C1 | 8.30
COc1ccc(CNC2CCN(Cc3ccccc3)CC2)cc1 | 5.89
Clc1ccc(CNC2CCN(Cc3ccccc3)CC2)cc1 | 6.60
NC(=O)CCCCn1ccc(/N=C(\N)NCC(F)(F)F)n1 | 4.74
CN1CCN(CCCC(c2ccc(F)cc2)c2ccc(F)cc2)CC1 | 4.92
Fc1ccc(C(CCCN2CCOCC2)c2ccc(F)cc2)cc1 | 4.74
Oc1ccccc1N1CCCC2CCCCC21 (stereo unspecified) | 6.39
CN(CCc1ccccc1)c1cc(Br)cc(Br)c1O | 7.44
CC1CCCN(c2cc(Cl)cc(Cl)c2O)C1 (stereo unspecified) | 6.96
CC1CCCN(c2cccc(Br)c2O)C1 (stereo unspecified) | 6.89
Oc1c(Cl)cccc1N1CCCCCCC1 | 6.74
CCCCN(C)c1cc(Br)cc(Br)c1O | 6.57
CCCN(CC1CC1)c1cc(OC)cc(Br)c1O | 6.54
CCCN(CC1CC1)c1cc(Cl)cc(Cl)c1O | 6.48
CCCCN(Cc1ccccc1)c1ccccc1O | 6.38
Oc1c(Br)cccc1N1CCCCCCC1 | 6.37
CN(Cc1ccccc1)c1cc(Br)cc(Br)c1O | 6.17
CCCN(CC1CC1)c1cc(Br)cc(Br)c1O | 6.15
COc1ccc(O)c(N2CCCCC2)c1 | 6.10
Oc1c(Cl)cccc1C1=NN=C(c2ccc(F)cc2)C1 | 5.82
Cc1cccc(C2=NN=C(c3ccc(Br)cc3)C2)c1O | 5.33

SMILES | pIC50
Oc1c(Cl)cccc1C1=NN=C(c2ccc(Cl)cc2)C1 | 4.82
CCCN1CCC(NCC(c2ccccc2)c2ccccc2)CC1 | 6.31
c1ccc(CCN2CCC(NC3CCCCC3)CC2)cc1 | 6.05
Clc1cccc(CNC2CCN(Cc3ccccc3)CC2)c1 | 5.96
CC(=O)N(C1=C(N2CCCCC2)C(=O)c2ccccc2C1=O)C1CCCCC1 | 5.27
O=C(Nc1ccccc1)N1CCN(CCCC(c2ccc(F)cc2)c2ccc(F)cc2)CC1 | 5.14
Fc1ccc(C(CCCN2CCCC2)c2ccc(F)cc2)cc1 | 4.92
Fc1ccc(C(CCCN2CCCCC2)c2ccc(F)cc2)cc1 | 5.22
CCN(CC)CCCC(c1ccc(F)cc1)c1ccc(F)cc1 | 5.24
Cc1ccc(CS(=O)(=O)N2CCN(CCCC(c3ccc(F)cc3)c3ccc(F)cc3)CC2)cc1 | 6.10
O=S(=O)(c1ccccc1)N1CCN(CCCC(c2ccc(F)cc2)c2ccc(F)cc2)CC1 | 5.52
O=C1CCN(CCCC(c2ccc(F)cc2)c2ccc(F)cc2)CC1 | 5.27
C=CC[N+](C)(C)c1ccc(CCC(=O)CCc2ccc([N+](C)(C)CC=C)cc2)cc1 | 6.97
CCCN1CCC(NC(c2ccccc2)c2ccc(Cl)cc2)CC1 (stereo unspecified) | 5.96
CC(=O)N(C1=C(N2CCCCC2)C(=O)c2ccccc2C1=O)c1cccc(Cl)c1 | 5.37
Fc1ccc(C(CCCN2CCNCC2)c2ccc(F)cc2)cc1 | 5.35
N=C(N)c1ccc(OCCCCCOc2ccc(C(=N)N)cc2)cc1 | 7.38
N/C(=N\C(=O)c1nc(Cl)c(N)nc1N)NCc1ccc(Cl)c(Cl)c1 [3',4' DICHLOROBENZAMIL] | 6.84
CN(C)c1nc(N)c(C(=O)NC(=N)N)nc1Cl [5-(N,N-DIMETHYL)AMILORIDE HYDROCHLORIDE] | 5.96
CCN(c1nc(N)c(C(=O)NC(=N)N)nc1Cl)C(C)C [5-(N-ETHYL-N-ISOPROPYL)AMILORIDE] | 6.08
CC(C)CN(C)c1nc(N)c(C(=O)N=C(N)N)nc1Cl [5-(N-METHYL-N-ISOBUTYL)AMILORIDE] | 6.26
N#CN/C(=N\CCNC(=O)c1ccc(N)cc1)NCCCOc1cccc(CN2CCCCC2)c1 [AMINOPOTENTIDINE] | 4.83
